# Hits are enriched below; roughly 3.3% of the tested compounds scored in any of these assays.
# Cl transport mod = KCC2 cotransporter modulators, thallium flux, primary screen, cell-based, HEK293 KCC2, FluoZin-2 fluorescence, MLSMR; Solute carrier family 12 member 5 (Homo sapiens), Q9H2X9; KCC2 cells, thallium flux FluoZin-2 fluorescence; B-score of Tl+ flux slope (higher = more flux/activation; lower = inhibition) at 10 µM; 190,000 compounds, 2.2% hits; AID 1456, 2008;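 active = thallium flux slope and its plate-corrected score both differing from the plate sample mean at a set confidence after two filtering rounds, in either direction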;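 note: slope of fluorescence scaled to starting intensity during 10 to 20 s after thallium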
# PMI act satM6P = human PMI activators, high substrate, primary screen, biochemical, fluorescence intensity, near-saturating mannose 6-phosphate; AID 1216, 2008; activation factor at 20 µM; 190,000 compounds, 0.34% hits; coupled PMI enzyme assay, resazurin fluorescence, 20 min; hits give high values; 1 = untreated enzyme, 0 = substrate-free blank;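 active = activation factor of 2 or more at 20 µM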
#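 test system = human PMI in coupled enzyme assay | medium = HEPES-buffered pH 7.4 with magnesium and detergent | also added = 1.0 mM mannose-6-phosphate substrate with 0.22 mM NADP+ | compound = 20 µM single dose | times = 20 min incubation at room temperature | measured by = resorufin fluorescence (Ex 544/Em 590 nm) from resazurin via diaphorase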
# ROMK mod = ROMK potassium channel modulators, primary screen, cell-based, thallium flux, MLSMR library. B-score at 10 µM. Tet-inducible ROMK, thallium flux fluorescence; actives lie on both sides. 130,000 compounds, 2% hits. ATP-sensitive inward rectifier potassium channel 1 (Homo sapiens), P48048;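 active = signal ratio slope over the read window, or its plate-corrected B-score, at least 3 SD from the plate mean, either direction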;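 note: B-score of the F/F0 ratio slope over 7 to 12 s after thallium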
# ABCG2 inh = ABCG2 efflux pump inhibitors, primary screen, multiplex with ABCB1, IgMXP3 cells, flow cytometry; 190,000 compounds, 0.1% hits; JC-1 efflux; Broad substrate specificity ATP-binding cassette transporter ABCG2 (Homo sapiens), Q9UNQ0; AID 1325, 2008; inhibition, % at 6.6 µM;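 active = inhibition above 80%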;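 note: 0% = DMSO and 100% = nicardipine control wells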
#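 System: two drug-resistant human cell lines, ABCG2 and ABCB1; controls: nicardipine high and DMSO low controls; times: 10 min exposure at 25 °C with rotation, no wash; detection: flow cytometry of retained JC-1 fluorescence; read-out basis: percent efflux inhibition, scaled nicardipine 100% to DMSO 0%; doses: one concentration, 6.6 µM final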
# ABCB1 inh = ABCB1 efflux pump inhibitors, primary screen, cell-based, multiplex, flow cytometry, ABCG2 counter-screen | CCRF-Adr cells, JC-1 efflux | inhibition, % at 6.6 µM | 190,000 compounds, 0.067% hits; in the data active = inhibition above about 40%;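 note: 0% = vehicle and 100% = reference inhibitor; higher value means more JC-1 retained so stronger ABCB1 efflux block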
# PMI activator = activators of human PMI, primary screen, biochemical, fluorescence intensity, near-Km mannose 6-phosphate | Mannose-6-phosphate isomerase (Homo sapiens), P34949 | purified human PMI, coupled resazurin fluorescence, 20 min; hits give high values; 1 = vehicle control, 0 substrate-free wells | activation factor at 20 µM | 190,000 compounds, 0.005% hits | AID 1214, 2008;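 active = activation factor of 2 or more at 20 µM, relative to plate controls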
# ROMK hit retest = ROMK channel modulator hit retest, confirmation, cell-based, thallium flux, duplicate, resupplied hits | shares compounds with ROMK mod | AID 1917, 2009 | fluorescence ratio; hits give low values | 3,000 compounds, 54% hits | normalized thallium flux (F/F0 slope) at 10 µM;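 active = Flux at 10 µM at least 3 SD below or above vehicle control mean in one or both replicates; inconclusive = no clear call, values can overlap the other calls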
# Starred values were filed as active, the others as inactive; i = inactive; u = inconclusive; x = no result shown.
SMILES,Cl transport mod,PMI act satM6P,ROMK mod,ABCG2 inh,ABCB1 inh,PMI activator,ROMK hit retest
C=CCN1C(=O)NC(=O)/C(=C/c2ccc(N(C)C)c(Br)c2)C1=O,-0.0081,1.1,-0.013,-1,0,1.1,x
O=[N+]([O-])c1ccc(N2CCCNCC2)c2ncccc12,-0.0054,x,x,x,x,x,0.039*
CCC(C)N1C(=O)/C(=C/c2ccc3c(c2)CCN3CCCCl)C(=O)NC1=S (stereo not given),-0.57,1.1,-0.57,-10,-1,1.1,x
CCn1c(O)c(/C=N/NC(=O)c2ccccc2)c(=O)n(CC)c1=S,-0.27,x,x,x,x,x,0.056*
CC(C)Sc1nnc([C@@H](N)Cc2ccccc2)o1,0.0065,1.1,x,1,0,1,0.078
CN1CCc2nc3sc(C#N)c(N)c3c(-c3cccs3)c2C1,x,1.3,3,1,0,1.1,u
CC(C)Oc1ccc(Cc2c(O)[nH]c(=O)[nH]c2=O)cc1,0.97,1,-0.14,1,0,1,x
O=C(COc1ccc2ccccc2c1)N1CCN(C2CCN(Cc3ccccc3)CC2)CC1,0.2,0.8,-3*,1,1,0.8,0.061*
O=c1[nH]sc2cc(F)ccc12,1.6,0.6,-7.6*,9,0,0.5,0.054*
O=C(c1ccc2c3c(cccc13)CC2)C1CCCN(CC2CC2)C1 (stereo not given),x,1,-3.3*,2,1,1,0.06*
CN(C)c1ccc(-[n+]2c(-c3ccccc3)cc(-c3ccccc3)cc2-c2ccccc2)cc1,-0.86,1.1,-2.2*,-6,0,1,0.036*
COc1ccc(N=Nc2c(O)[nH]c(=S)[nH]c2=O)cc1,-0.012,0.9,-0.78,2,0,1.1,x
c1ccc(-c2cc(-c3ccccc3)[n+](-c3ccccc3)c(-c3ccccc3)c2)cc1,-1.5,x,-3.6*,x,x,x,0.044*
CSc1nnc([C@@H](N)Cc2ccccc2)o1,0.42,1,x,2,1,1,x
CCCCCc1nc2ccccc2c(=O)n1-c1ccccc1[N+](=O)[O-],0.71,0.9,-0.2,14,2,0.9,x
CCOc1ccc(-n2c(O)c(C=Nc3ccc(N4CCOCC4)cc3)c(=O)[nH]c2=O)cc1,-0.089,0.7,x,1,0,0.9,x
C[C@H]1CCCC(=O)CCCCCc2cc(O)cc(O)c2C(=O)O1,-0.49,0.9,x,4,3,0.9,0.063*
O=[N+]([O-])NC1=NCN(Cc2ccco2)CN1Cc1ccco1,0.18,1,-0.11,6,1,1,x
CCCCn1c(=O)c(C(=O)Nc2ccsc2C(=O)OC)c(O)c2ccccc21,0.31,1.1,0.31,-4,-1,1,x
O=C1NC(=O)C(=Cc2cc3c(cc2[N+](=O)[O-])OCO3)C(=O)N1,0.51,0.6,0.31,-1,0,0.8,x
CCCCCOc1ccc(C)cc1CN(CCCl)CCCl,0.82,x,x,x,x,x,x
COc1ccc2c(c1)NP(=S)(Oc1ccccc1)N2 (stereo not given),0.23,x,x,x,x,x,x
Cn1c(O)c(/C=C/C=Nc2ccccc2)c(=O)n(C)c1=S,-2.3,0.9,x,2,3,1,0.046*
CSc1ncc(/C=C2/C(=O)NC(=O)N(c3ccc(Cl)cc3)C2=O)cn1,-0.13,1.3,x,-2,-1,1.3,x
O=Cc1c(C(=O)O)n(Cc2ccc(Cl)cc2)c2ccccc12,-1.8,1.1,x,-4,-1,1.1,0.053*
CCN(CC)c1ccc(N=Cc2c(O)n(CCC3=CCCCC3)c(=O)[nH]c2=O)cc1,x,0.4,-7.1*,3,2,0.8,0.037*
Cc1ccccc1-n1c(O)c(/C=C2/C(c3ccccc3)=Nc3ccccc32)c(=O)[nH]c1=O,-2.2,1,-6*,-2,-1,1,0.061*
COc1cc2c3c(c1OC)-c1cc(O)ccc1CC3NCC2 (stereo not given),-1.2,0.8,-0.51,4,1,0.8,x
NCCCCCC(=O)OC1N=C(c2ccccc2Cl)c2cc(Br)ccc2NC1=O (stereo not given),0.16,1,0.11,0,0,1,x
O=C1NC(=O)N(Cc2ccccc2Cl)C(=O)/C1=C/N1CCOCC1,x,1.2,x,-6,1,1,0.06*

# Source: PubChem (several laboratories)
